Screens from PubChem.
An excerpt weighted towards active compounds, which were near 2.3% of everything screened.
C8 TRAIL sens = sensitizes caspase-8 expressing cells to TRAIL. NB7+C8 cells + TRAIL, ATPlite viability luminescence. 360,000 compounds, 1% hits. inhibition (viability loss, TRAIL sensitization), % at 10 µM;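 active = compounds causing at least 50% loss of cell viability in the single-dose screen, relative to plate controls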
STAT3 inh = inhibitors of IL-6 induced STAT3 signaling. 190,000 compounds, 0.89% hits. U3A cells, IL-6 STAT3-luciferase reporter, luminescence; host cell line lacks STAT1. inhibition, % at 5.5 µM;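 active = inhibition above the mean inhibition across all screened compounds plus 3 SD, cut at about 44% in these data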;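 note: 0% = DMSO only wells and 100% = 100 µM nifuroxazide control wells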
HSP90 inh = HSP90 refolding inhibition in rabbit reticulocyte lysate; luciferase refolding luminescence, 3 h; inhibition, % at 5.6 µM; 290,000 compounds, 0.91% hits; AID 1789;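 active = inhibition above the screen-wide mean plus 3 SD, computed separately per campaign, cut at about 16% in these data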;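 note: 0% = DMSO wells and 100% = 60 µM geldanamycin wells; inhibitors lower the luminescence because luciferase stays unfolded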
PPC-1+TRAIL kill = compounds killing PPC-1 cancer cells with TRAIL present (potentiator screen, no TRAIL-free arm); PPC-1 cells + TRAIL, ATPLite viability luminescence; cell killing (% activity), % at 4 µM or 5 µM; 220,000 compounds, 0.41% hits;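 active = cell killing above 50% in the first pass at 4 µM, then a duplicate retest at 5 µM averaging 50% or more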;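 note: plate controls were cells with TRAIL plus DMSO for no effect and medium-only wells lacking cells for full effect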
STAT1 blocker = reduces IFN-gamma driven STAT1 reporter signal. inhibition, % at 5.5 µM. 200,000 compounds, 0.35% hits. NIH 3T3 STAT1-luciferase reporter, luminescence;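 active = inhibition above a set limit, the mean inhibition across all tested compounds plus 3 SD, cut at about 34% in these data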;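 note: 0% = IFN-gamma with DMSO and 100% = IFN-gamma with 300 µM nifuroxazide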
STAT3 act = STAT3 signaling activation | U3A cells, IL-6 STAT3-luciferase reporter, luminescence; 100% = signal with IL-6 EC80 alone | activation (% of control), % at 5.6 µM | 190,000 compounds, 0.91% hits;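 active = activation above the screen-wide mean of compound activation plus 3 SD, cut at about 130% in these data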;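 note: 0% = background luminescence of wells with medium and substrate only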
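Material: STAT3-luciferase reporter U3A cells. Controls: IL-6-treated wells, 100% activation. Read-out: % activation versus median of IL-6-stimulated wells. Probe or stimulus: IL-6 stimulus at 33 ng/mL final. Timing: compound 1 h, then IL-6 6 h at 37 °C. Signal: reporter luminescence signal.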
The depositor's hits bear a star; x = no result given.

SMILES	C8 TRAIL sens	STAT3 inh	HSP90 inh	PPC-1+TRAIL kill	STAT1 blocker	STAT3 act
CCCC(=O)N1CCN(c2ccc(NC(=O)c3ccc([N+](=O)[O-])o3)cc2Cl)CC1	59.3*	3.6	-0.3	35.5	-28.4	101.4
O=C(COc1ccccc1)Nc1nccs1	-2.7	24.3	10.0	36.9	-27.2	81.3
CCOc1ccccc1CNC(=O)C1CCN(c2nn3c(=O)cc(C)nc3s2)CC1	0.3	x	-1.5	x	x	x
CCCn1c(C)cc(C(=O)COc2ccc(-c3nnco3)cc2)c1C	3.3	9.2	16.4*	-3.5	-23.4	99.3
CC(C)(C)OC(=O)NCCCCCNC(=O)c1nc[nH]c1C(=O)NCc1ccc(CNC(=O)OC(C)(C)C)cc1	57.5*	x	x	x	x	x
Cc1cc(C)cc(NC(=O)Cn2c(SCc3cc(C)ccc3C)nc3ccncc32)c1	x	-13.0	16.1*	9.3	-2.6	111.1
NC(=O)c1ccccc1NC(=O)/C=C/c1ccccc1	60.3*	-3.1	-2.4	41.4	-32.2	98.3
COCCC(=O)N1CCc2c([nH]c3ccccc23)C1C(C)(C)C (stereo not given)	-3.6	-32.4	5.9	10.9	1.1	132.4
CNc1nc(N/N=C/c2cc([N+](=O)[O-])ccc2F)nc(Nc2ccccc2)n1	57.6*	x	x	x	x	x
c1ccc2c(NCCCN3CCOCC3)c3ccccc3nc2c1	x	-127.0	-5.1	44.1	-88.3	214.6*
CC(/C=N/NC(=O)c1c(Br)cnn1C)=C\c1ccccc1	2.9	-3.2	-0.4	14.9	-22.2	103.0
Cn1c(=O)oc2cc(S(=O)(=O)N3CCCC(C(=O)NCCN4CCOCC4)C3)ccc21 (stereo not given)	-23.7	9.4	30.3*	16.6	-1.1	96.2
COc1cc2nc(N3CCN(c4cc(C)ccc4C)CC3)nc(N)c2cc1OC	56.8*	x	-1.6	x	x	x
Cc1cc(C)c(C)c(S(=O)(=O)N2CCN(c3ncnc4ccccc34)CC2)c1C	54.8*	x	x	x	x	x
Oc1ccc(/C=N/NC(=S)Nc2cccnc2)c(O)c1	79.7*	13.9	1.4	27.7	12.6	90.2
Cc1ccc(-c2n[nH]c(=S)n2/N=C/c2ccc(C)s2)cc1	26.8	-0.5	-1.5	20.3	0.8	110.4
C(=N\Nc1ncnc2sc3c(c12)CCC3)/c1ccncc1	-1.3	26.0	0.0	18.0	19.3	82.7
Nc1ccc2oc(-c3ccc4nc[nH]c4c3)nc2c1	57.2*	33.1	4.1	30.6	-28.5	75.2
Cc1cc(NC(c2cccnc2)c2c(C)[nH]c3ccccc23)no1 (stereo not given)	-15.8	-0.9	16.5*	-3.6	8.3	106.4
Cc1ccnc(NC(=S)NC(=O)c2cccs2)c1	88.8*	-14.6	-5.1	61.1*	-152.1	116.0
COc1cccc2c1C(=O)c1c(O)c3c(c(O)c1C2=O)C[C@](O)(C(C)=O)C[C@H]3O[C@@H]1C[C@@H](N)[C@@H](O)[C@@H](C)O1	62.3*	x	x	x	x	x
Nc1nc(N)c(N=Nc2ccccc2)c(=O)[nH]1	64.2*	x	x	x	x	x
N#Cc1ccc(-c2ccc(OCC(O)CN3CCCCC3)cc2)cc1 (stereo not given)	-2.7	x	-1.7	x	x	x
CCS(=O)(=O)Nc1ccc(C2=NN(C(=O)c3ccco3)C(c3cccc(F)c3)C2)cc1 (stereo not given)	-9.2	17.4	5.6	19.2	63.1*	90.1
CCN(CC(=O)Nc1c(F)cccc1F)C(=O)CCc1nc2cc(S(=O)(=O)N3CCOCC3)ccc2n1C	6.5	x	x	x	x	x
SMILES	C8 TRAIL sens	STAT3 inh	HSP90 inh	PPC-1+TRAIL kill	STAT1 blocker	STAT3 act
OC(c1ccccc1)c1nc(-c2cccc3cccnc23)cs1 (stereo not given)	-16.1	x	x	x	x	x
CC(=O)Nc1c(O)[nH]c2ccccc12	-45.5	-0.1	-0.6	0.5	-9.7	102.5
Cc1ccc(Cl)cc1NC1=C/C(=N\S(=O)(=O)c2cccs2)c2ccccc2C1=O	92.0*	-28.0	7.5	-6.9	-1.6	132.0
C/C(=N\Nc1nc2ccccc2nc1C)c1ccccc1O	-5.9	x	7.0	21.8	x	x
Cc1ccc2nc(-c3ccc(SCC(=O)N4CCc5ccccc54)nc3)[nH]c2c1	65.4*	-43.0	-2.7	55.8*	-34.9	143.0*
O=C(COC(=O)c1cnccn1)c1ccc(Cl)c([N+](=O)[O-])c1	-7.0	x	2.2	10.8	x	x
COc1ccccc1OCCNC(=O)c1ccc2c(c1)OCCO2	51.7*	x	x	x	x	x
O=C(Cn1cnc([N+](=O)[O-])n1)N/N=C/c1ccc(O)cc1O	52.3*	10.9	-2.5	7.3	-4.4	100.4
CCOC(=O)c1sc2nc3c(SCC(=O)O)cc(C(=O)c4ccccc4O)cn3c(=O)c2c1C	53.3*	24.0	5.0	20.7	4.5	83.3
COc1cc2nc(N3CCNCC3)nc(N)c2cc1OC	53.4*	-1.4	-0.8	22.9	1.1	103.4
c1cc(Nc2ncnc3sc4c(c23)CCC4)ccn1	0.4	4.3	-0.1	19.5	2.7	104.6
CC(C(c1ccc2c(c1)OCO2)c1c(N)n(C)c(=O)n(C)c1=O)[N+](=O)[O-] (stereo not given)	-5.6	x	x	x	x	x
COc1ccc(Sc2ncnc3onc(C)c23)cc1	-0.3	-4.9	1.3	0.0	-3.1	107.3
Cc1cc(C)cc(N(C(=O)c2csnn2)C(C(=O)NC2CCCCC2)c2cccnc2)c1 (stereo not given)	3.7	x	-2.1	x	x	x
CC(C)(C)c1ccc(C(O)CCCN2CCC(C(O)(c3ccccc3)c3ccccc3)CC2)cc1 (stereo not given)	60.0*	-2.0	8.5	32.3	8.0	103.8
CCOC(=O)c1sc(NC(=O)Nc2ccccc2Cl)cc1C	77.0*	26.5	-0.7	62.6*	-96.9	77.5
Oc1ccc(/C=N/NC(=S)Nc2cccnc2)c(O)c1O	-18.0	x	4.0	3.7	x	x
COc1ccc(/C=C/C(=O)N(CCC(N)=O)c2ccccc2)cc1S(=O)(=O)N1CCOCC1	-28.6	x	x	x	x	x
CC(C)(C)c1[nH]nc2c1C(c1ccccc1OC(=O)N1CCOCC1)C(C#N)=C(N)O2 (stereo not given)	-4.2	-15.2	7.0	15.7	3.6	116.2
O=C(NCCC(=O)N1CCN(c2ncccn2)CC1)c1ccccc1Cl	-13.7	-13.5	3.9	-3.2	-4.6	109.7
CN(NC(=O)c1cccc(Cl)c1)c1nc(-c2ccccc2)nnc1C(F)(F)F	52.6*	2.0	1.1	7.4	7.3	103.5
CCn1cc(CN2CCc3c([nH]c4ccccc34)C2c2ccc(F)c(OC)c2)c(C)n1 (stereo not given)	-1.1	-6.9	-6.3	3.5	-1.5	110.5
Cc1ccc(-c2nn(-c3ccccc3)cc2C=C2C(=O)CC(C)(C)CC2=O)cc1	-3.6	20.6	-1.1	x	-15.8	87.3
